Tests used:
[1] = Lipophilicity, log D of the compound; type: physicochemical; details: octanol/water
Summary of the method: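 Shake-flask logD, run manually in two vials. Compound (0.1 mg) in octanol saturated with 10 mM phosphate buffer pH 7.4, sonicated 3 min, shaken 4 min at 20 °C. Phases separated by centrifugation, then quantified by reversed-phase HPLC with UV at 254 nm by peak area.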

[2] = Metabolic stability in Han Wistar rat hepatocytes at 1 uM after 60 mins; type: ADME, cell-based, Hepatocyte; details: read-out: Stability
Summary of the method: (§1)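 Hepatocytes isolated from Han Wistar rat liver by two-step perfusion and Percoll purification; viability by trypan blue. Incubated at 0.5×10^6 viable cells/mL in Williams' medium E + 5% FCS with 1 µM compound, shaken continuously. Aliquots taken at 2–60 min and quenched with cold methanol, frozen overnight, centrifuged. Supernatant analysed by LC-MS/MS.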

[3] = Metabolic stability in Han Wistar rat hepatocytes at 1 uM after 45 mins; type: ADME, cell-based, Hepatocyte; details: read-out: Stability; summary of the method: as §1
[4] = Metabolic stability in Han Wistar rat hepatocytes at 1 uM after 16 mins; type: ADME, cell-based, Hepatocyte; details: read-out: Stability; summary of the method: as §1
[5] = Metabolic stability in Han Wistar rat hepatocytes at 1 uM after 30 mins; type: ADME, cell-based, Hepatocyte; details: read-out: Stability; summary of the method: as §1
[6] = Metabolic stability in Han Wistar rat hepatocytes at 1 uM after 8 mins; type: ADME, cell-based, Hepatocyte; details: read-out: Stability; summary of the method: as §1
[7] = Metabolic stability in Han Wistar rat hepatocytes at 1 uM after 2 mins; type: ADME, cell-based, Hepatocyte; details: read-out: Stability; summary of the method: as §1
[8] = Stability of the compound in human plasma at 22 MBq/mL after 5 mins; type: ADME, cell-free; details: read-out: Stability
[9] = Stability of the compound in human plasma at 22 MBq/mL up to 120 mins; type: ADME, cell-free; details: read-out: Stability
Summary of the method: (§2)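 Radiotracer at 22 MBq/mL incubated in human or rat plasma at 37 °C; sampled at 0, 30, 60, 90 and 120 min. Proteins precipitated with MeOH and centrifuged. Supernatant analysed by radio-HPLC and by radio-TLC (BuOH/AcOH/H2O 12:3:5). Intact tracer expressed as % of the 0 min sample.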

[10] = tested on: Plasma; experiment: (§3) Stability of the compound in rat plasma at 22 MBq/mL up to 120 mins; type: ADME, cell-free; details: 2 h; summary of the method: as §2
[11] = as §3; type: ADME, cell-free; details: read-out: Stability; summary of the method: as §2
[12] = tested on: DU-145; experiment: Cellular uptake in human DU145 cells at 0.2 MBq up to 60 mins by gamma counting in presence of FET; type: ADME, cell-based; details: du-145, 1 h
[13] = tested on: NCI-H460; experiment: Cellular uptake in human NCI-H460 cells at 0.2 MBq up to 60 mins by gamma counting in presence of FET; type: ADME, cell-based; details: nci-h460, 1 h
[14] = tested on: A549; experiment: Cellular uptake in human A549 cells at 0.2 MBq up to 60 mins by gamma counting in presence of FET; type: ADME, cell-based; details: a549, 1 h
[15] = tested on: DU-145; experiment: Cellular uptake in human DU145 cells at 0.2 MBq up to 60 mins by gamma counting in presence of L-3-FCBT; type: ADME, cell-based; details: du-145, 1 h
[16] = tested on: NCI-H460; experiment: Cellular uptake in human NCI-H460 cells at 0.2 MBq up to 60 mins by gamma counting in presence of L-3-FCBT; type: ADME, cell-based; details: nci-h460, 1 h
[17] = tested on: A549; experiment: Cellular uptake in human A549 cells at 0.2 MBq up to 60 mins by gamma counting in presence of L-3-FCBT; type: ADME, cell-based; details: a549, 1 h
[18] = tested on: DU-145; experiment: Cellular uptake in human DU145 cells assessed per 1-'5 cells at 0.2 MBq after 60 mins by gamma counting; type: ADME, cell-based; details: du-145, 1 h
Summary of the method: (§4)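 Sub-confluent cells seeded 1–2 days earlier (A549 and DU145 in DMEM + 10% FBS; NCI-H460 in DMEM/F-12 + 10% FBS). Washed with PBS, then incubated with 0.2 MBq radiotracer per well in PBS + 0.1% BSA (8% EtOH) at 37 °C, 5% CO2, for 10, 20, 30 and 60 min. Washed, lysed in 1 M NaOH and gamma-counted. Expressed as % applied dose per 10^5 cells, decay-corrected, in triplicate.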

[19] = tested on: NCI-H460; experiment: Cellular uptake in human NCI-H460 cells assessed per 1-'5 cells at 0.2 MBq after 60 mins by gamma counting; type: ADME, cell-based; details: nci-h460, 1 h; summary of the method: as §4
[20] = tested on: DU-145; experiment: Cellular uptake in human DU145 cells assessed per 1-'5 cells at 0.2 MBq after 10 mins by gamma counting; type: ADME, cell-based; details: du-145, 10 min; summary of the method: as §4
[21] = tested on: NCI-H460; experiment: Cellular uptake in human NCI-H460 cells assessed per 1-'5 cells at 0.2 MBq after 10 mins by gamma counting; type: ADME, cell-based; details: nci-h460, 10 min; summary of the method: as §4
[22] = tested on: A549; experiment: Cellular uptake in human A549 cells assessed per 1-'5 cells at 0.2 MBq after 30 mins by gamma counting; type: ADME, cell-based; details: a549, 0.5 h; summary of the method: as §4
[23] = tested on: A549; experiment: Cellular uptake in human A549 cells assessed per 1-'5 cells at 0.2 MBq after 10 mins by gamma counting; type: ADME, cell-based; details: a549, 10 min; summary of the method: as §4
[24] = tested on: DU-145; experiment: Cellular uptake in human DU145 cells at 0.2 MBq by gamma counting; type: ADME, cell-based; details: TDE = time-dependent effect; summary of the method: as §4
[25] = tested on: NCI-H460; experiment: Cellular uptake in human NCI-H460 cells at 0.2 MBq by gamma counting; type: ADME, cell-based; details: TDE = time-dependent effect; summary of the method: as §4
[26] = tested on: A549; experiment: Cellular uptake in human A549 cells at 0.2 MBq by gamma counting; type: ADME, cell-based; details: TDE = time-dependent effect; summary of the method: as §4

`N[C@@H](Cc1ccc(OCCF)cc1)C(=O)O` [O-(2-FLUOROETHYL)-L-TYROSINE] showed a logD [1] of -1.51.
`N[C@@H](Cc1ccc(O[C@H]2C[C@@H](F)C2)cc1)C(=O)O` showed a remaining at 1 h, 1 µM [2] of 94%, a remaining at 0.75 h, 1 µM [3] of 95% and a remaining at 16 min, 1 µM [4] of 98%. The remaining at 0.5 h, 1 µM [5] was 97%, the remaining at 8 min, 1 µM [6] was 99% and the remaining at 2 min, 1 µM [7] was 100%.
With `N[C@@H](Cc1ccc(OCC[18F])cc1)C(=O)O` [FLORETYROSINE F18] the remaining at 5 min, 22 MBq/mL [8] was 95%, the remaining at 2 h, 22 MBq/mL [9] was 87% and the Stability [10] was “Stable”.
In the case of `N[C@@H](Cc1ccc(O[C@H]2C[C@@H]([18F])C2)cc1)C(=O)O`, the remaining at 2 h, 22 MBq/mL [9] is reported as greater than 99.9%, the remaining at 2 h, 22 MBq/mL [11] is reported as greater than 99.9% and the Drug uptake [12] is reported as “Not Active”. The Drug uptake [13] was “Not Active”, the Drug uptake [14] was “Not Active” and the Drug uptake [15] was “Not Active”. The Drug uptake [16] was “Not Active”, the Drug uptake [17] was “Not Active” and the Drug uptake [18] was 2.1%. It also gave a Drug uptake [19] of 2.1%, a Drug uptake [20] of 0.7% and a Drug uptake [21] of 0.7%. The Drug uptake [22] was 5.8%, the Drug uptake [23] was 2.8% and the Drug uptake [24] was “tde”. For the same compound, the Drug uptake [25] was “tde” and the Drug uptake [26] was “tde”.

Source: ChEMBL document CHEMBL2311343, “Investigations into the synthesis, radiofluorination and conjugation of a new [¹⁸F]fluorocyclobutyl prosthetic group and its in vitro stability using a tyrosine model system” (Bioorg Med Chem, 2013)
